Source: PubChem (several laboratories)
TCR CD3 inh: blocks the human TCR-CD3 interaction; TAMRA-labeled TCR probe fluorescence, biochemical; inhibition, % at 9.4 µM; 0.37% of 360,000 active; AID 651800; in the data active = inhibition above about 19%;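 also: recombinant mutant TCR 2C K166C tagged with TAMRA read by polarization; 0% = receptor in buffer alone and 100% = receptor with positive control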
TDP2 inh: blocks human TDP2 phosphodiesterase activity; O95551; recombinant TDP2, T5PNP hydrolysis, p-nitrophenol absorbance 415 nm; inhibition, % at 12.8 µM; 0.34% of 370,000 active; AID 720702;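 active = inhibition above the mean of all tested compounds plus 3 SD, set per campaign, cut at about 25% in these data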;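 also: 0% = DMSO with enzyme and 100% = buffer with substrate but no TDP2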
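Test system: human TDP2 enzyme; Input: 120 nM TDP2 per well; Buffer or medium: Mg2+-containing Tris-HCl buffer, pH 7.5; Reagent: 5 mM T5PNP; Dosing: 12.8 µM single point, 1% DMSO; Incubation: reaction 2 h, 37 °C; Detection: p-Nitrophenol epi absorbance; Read-out: % inhibition relative to enzyme-containing and enzyme-free wells; Replicates: single well per compound.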
SIAE primary: blocks human sialic acid acetylesterase. Q9HAT2. SIAE FP-Rh probe binding, fluorescence polarization. inhibition, % at 9.66 µM. 0.69% of 370,000 active. AID 1053197;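 active = inhibition above a cutoff: mean of compounds within the control limits plus 3 SD of those, cut at about 17% in these data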;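 also: 0% = plate median of compound wells and 100% = probe without SIAE protein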
PAD4 inh: blocks human protein arginine deiminase 4. Q9UM07. recombinant PAD4, RCA probe fluorescence polarization. inhibition, % at 6.36 µM. 0.41% of 330,000 active. AID 485272;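 active = percent inhibition above a cutoff equal to the mean of all tested compounds plus 3 SD, cut at about 15% in these data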;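 also: 0% = PAD4 with RCA probe and DMSO and 100% = probe without PAD4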
GSTO1 counter: blocks human GSTO1 in RBBP9 counter-screen; P78417; recombinant GSTO1, activity-based probe fluorescence polarization; inhibition, % at 5.96 µM; 1.1% of 300,000 active; AID 1974;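 active = inhibition above the campaign mean inhibition plus 3 SD, cut at about 35% in these data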;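 also: 0% = GSTO1-1 with DMSO and 100% = wells lacking GSTO1-1 enzyme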
Apaf-1 inh: human Apaf-1 inhibition; reconstituted apoptosome caspase-3 activity, DEVD-Rh110 fluorescence; inhibition, % at 20 µM; 0.71% of 330,000 active; AID 489030; active = inhibition of at least 40% at 20 µM;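 also: plate controls were DMSO wells for no effect and DEVD-CHO caspase inhibitor wells for full effect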
Target sequence (O14727 whole entry, looked up): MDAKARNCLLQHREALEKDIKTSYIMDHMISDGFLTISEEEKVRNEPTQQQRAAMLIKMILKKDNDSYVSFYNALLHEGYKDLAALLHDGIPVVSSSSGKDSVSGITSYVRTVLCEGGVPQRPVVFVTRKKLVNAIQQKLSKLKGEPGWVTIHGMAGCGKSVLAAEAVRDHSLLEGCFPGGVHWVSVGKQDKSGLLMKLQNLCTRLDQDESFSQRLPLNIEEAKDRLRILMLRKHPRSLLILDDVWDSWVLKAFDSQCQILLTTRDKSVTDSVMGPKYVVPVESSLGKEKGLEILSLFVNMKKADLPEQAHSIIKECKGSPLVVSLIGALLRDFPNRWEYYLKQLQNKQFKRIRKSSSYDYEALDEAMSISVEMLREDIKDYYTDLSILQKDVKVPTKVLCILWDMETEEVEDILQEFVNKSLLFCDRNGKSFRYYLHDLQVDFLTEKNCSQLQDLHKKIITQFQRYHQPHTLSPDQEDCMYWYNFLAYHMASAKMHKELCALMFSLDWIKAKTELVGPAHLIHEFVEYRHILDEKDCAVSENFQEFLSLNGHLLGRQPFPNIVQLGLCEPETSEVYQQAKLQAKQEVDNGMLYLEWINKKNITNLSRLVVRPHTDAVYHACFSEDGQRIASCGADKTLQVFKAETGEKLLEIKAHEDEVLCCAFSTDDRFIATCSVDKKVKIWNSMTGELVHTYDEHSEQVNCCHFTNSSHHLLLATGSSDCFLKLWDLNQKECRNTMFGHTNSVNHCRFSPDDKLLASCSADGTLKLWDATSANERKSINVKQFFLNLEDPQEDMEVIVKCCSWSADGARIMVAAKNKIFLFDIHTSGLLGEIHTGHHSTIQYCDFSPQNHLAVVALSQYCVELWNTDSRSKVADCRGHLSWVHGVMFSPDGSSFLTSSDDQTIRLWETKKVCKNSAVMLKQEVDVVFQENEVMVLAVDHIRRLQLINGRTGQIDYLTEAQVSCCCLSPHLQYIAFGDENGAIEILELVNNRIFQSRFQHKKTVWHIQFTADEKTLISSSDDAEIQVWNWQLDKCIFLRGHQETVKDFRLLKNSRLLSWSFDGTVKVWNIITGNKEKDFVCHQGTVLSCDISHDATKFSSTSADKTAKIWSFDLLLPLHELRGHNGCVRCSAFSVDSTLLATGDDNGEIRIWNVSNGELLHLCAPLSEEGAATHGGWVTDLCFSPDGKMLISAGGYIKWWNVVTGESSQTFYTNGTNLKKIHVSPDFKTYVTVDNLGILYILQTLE
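Assay system – apoptosome proteins · Medium – Hepes buffer, pH 7.5 · Also added – cytochrome c with DEVD-Rh110 · Timing – 30 min compound preincubation, 50 min activation, room temperature · Detection – Rh110 fluorescence, excitation 480 nm, emission 540 nm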
Starred values were filed as active, the others as inactive; . = not tested or not shown. Rows were chosen to be rich in hits. Some 2.4% of all compounds tested hit in one or more screens of this group.

SMILES	TCR CD3 inh	TDP2 inh	SIAE primary	PAD4 inh	GSTO1 counter	Apaf-1 inh
C#CCOCCOCCOCCNc1nc(N2CCN(C(=O)CCCCCCCCCCNC(=O)[C@H]([C@@H](C)CC)n3cc(CCCCN=C(N)N)nn3)CC2)nc(N2CCN(C(=O)CCCCCCCCCCNC(=O)[C@@H]([C@H](C)O)n3cc(C)nn3)CC2)n1	.	.	.	-6.0	0.9	44.9*
Cc1ccc(SCC2=NN(c3nc(C)cc(C)n3)C(=O)C2)cc1	-3.5	-9.7	7.4	-3.2	36.9*	18.5
Cc1noc(C)c1COC(=O)c1ccc(-c2nc3ccccc3s2)s1	6.1	1.6	-0.9	0.0	4.1	12.9
Nc1c(C(=O)Nc2ccc3c(c2)OCCO3)nnn1Cc1cccc(Br)c1	6.2	3.8	-6.6	0.4	-8.5	12.5
Cc1cc(C(=O)COC(=O)C2=COCCO2)c(C)n1-c1ccc2c(c1)OCO2	1.6	-10.6	17.4*	-9.2	-7.3	9.4
Cc1cc(C)c2nc(-c3ccccc3)ccc2c1	3.3	6.6	1.5	.	.	.
CCN(Cc1cc2ccccc2[nH]c1=O)C(=O)C1CCCCC1	8.2	-12.0	-0.8	1.6	-0.3	16.7
CCOC(=O)c1sc(/N=C/c2c(O)ccc3ccccc23)cc1C	1.1	-3.9	5.3	1.4	38.8*	9.7
CS(=O)c1nc(-c2ccc(Br)cc2)cc(-c2ccccc2)c1C#N (stereo not drawn)	5.9	5.1	-3.5	0.2	-17.8	55.4*
COc1cccc(-c2sc3ccc(OC)cc3c2-c2ccc(C(N)=O)cc2)c1	-6.0	-2.4	3.4	-2.7	.	17.7
Cc1occc(=O)c1OC(=O)Nc1ccc(Cl)c(Cl)c1	73.3*	-7.7	-176.7	-9.1	-29.0	.
O=C(Oc1ccccc1O)c1cccc2ccccc12	9.8	-3.1	-3.2	-0.1	58.9*	17.2
CCOc1ccc(CNc2ccc(N3CCN(Cc4ccccc4)CC3)cc2)cc1	3.2	11.5	6.3	-11.6	-1.7	-3.9
O=C(NNC(=O)c1ccccc1-n1cccc1)c1ccc(F)cc1	-2.3	0.5	0.2	-10.2	-5.2	5.1
CC1(C)Cc2c(sc3nc(SCC(=O)O)[nH]c(=O)c23)CO1	-1.8	2.7	8.0	3.2	36.5*	-5.1
CCOC(=O)C(C)(C)N(Cc1cccc(C)c1)S(=O)(=O)c1ccc(Cl)c([N+](=O)[O-])c1	6.0	-11.5	3.3	-1.9	61.2*	15.2
O=C(O)/C=C/C(=O)Nc1ccc2c(c1)C(=O)c1ccccc1C2=O	-6.7	-3.8	-14.5	-3.7	37.4*	-6.3
O=C1CN(S(=O)(=O)c2ccccc2Cl)CCN1	10.2	-6.2	-3.6	.	.	14.4
COc1ccc(N(C)C(=O)c2oc(=O)c3ccccc3c2-c2ccc(C)cc2)c(OC)c1	-3.4	-6.4	1.8	-1.6	7.1	6.0
COc1ccc2[nH]c3c4c(ccc3c2c1)C(=O)C=CC4=O	1.0	24.4	0.5	.	.	45.2*
CCCCn1c(SCC(=O)Nc2cc(C)on2)nc2cc(S(N)(=O)=O)ccc21	5.8	3.8	-3.6	-3.3	.	17.8
COc1ccc(NC(=S)NNC(=O)C(C)n2nc(C)c([N+](=O)[O-])c2C)cc1 (stereo not drawn)	5.0	2.8	5.0	-8.3	5.1	-21.9
COc1c(O)ccc(/C=C(\C#N)c2nc3ccccc3[nH]2)c1[N+](=O)[O-]	0.7	1.3	12.8	-11.6	12.9	17.0
COc1ccccc1N(Cc1cc(=O)[nH]c2ccccc12)C(=O)c1cccc([N+](=O)[O-])c1	-6.3	-7.7	-2.6	-4.1	35.5*	17.1
Cc1nn(-c2ccccc2)c(N)c1C1(O)C(=O)N(C(C)C)c2ccccc21 (stereo not drawn)	7.4	7.4	4.6	-1.1	-2.3	2.8
SMILES	TCR CD3 inh	TDP2 inh	SIAE primary	PAD4 inh	GSTO1 counter	Apaf-1 inh
CCCCCCN1C[C@@H](n2cc(COC(=O)c3ccccc3)nn2)[C@H](O)C[C@@H]1c1ccccc1	-3.9	-6.8	-0.5	.	.	.
O=C(CCl)Nc1ccc(N2CCCCCC2)cc1	-1.1	5.2	11.9	2.3	94.9*	11.4
COc1ccc(CCNCC(O)COc2c(C)cccc2C)cc1OC (stereo not drawn)	8.6	13.6	3.5	.	.	.
COc1ccc2[nH]c3c(=O)n(/N=C/c4ccc(OC)c(CN5CCCC5)c4)c(C)nc3c2c1	-5.1	-11.1	9.1	2.5	7.0	43.1*
CN(C)S(=O)(=O)c1cccc(NC(=S)Nc2cccc3cnccc23)c1	5.9	28.1*	5.7	.	.	.
CCOc1ccc(/C=C2\SC(=S)N(CCCC(=O)NCCCN3CCOCC3)C2=O)cc1	-3.5	-9.4	14.5	-14.1	16.3	42.3*
O=C(CCl)Nc1ccccc1C(=O)NCc1ccccc1	2.2	-12.5	-12.1	-0.8	85.9*	-5.3
CCN1CCc2c(sc(NC(=O)Nc3ccc(Cl)c(Cl)c3)c2C(N)=O)C1	6.4	-10.9	31.0*	-6.0	-10.7	.
NC(=O)CC(NC(=O)Cc1ccc(Br)cc1)c1ccc(NC2CCN(Cc3ccccc3)CC2)c([N+](=O)[O-])c1 (stereo not drawn)	-4.0	-17.4	0.3	-1.7	6.7	7.5
O=[N+]([O-])c1cc([N+](=O)[O-])c2cc(-c3cccnc3)[nH]c2c1	1.1	25.8*	-7.9	-3.1	-0.5	-12.7
Cc1cc(NC(=O)CCNS(=O)(=O)c2ccc3[nH]c(=O)oc3c2)ccc1Br	5.5	-19.8	-2.6	-5.0	6.8	-12.9
O=c1oc2ccccc2cc1-c1nc2c(s1)CCc1ccccc1-2	3.7	-4.9	5.8	-8.8	1.1	9.8
O=C1CNC(=S)N1CCOc1ccccc1	-2.6	11.6	10.0	-7.9	7.0	-2.1
Cc1cc(NN)nc(NS(=O)(=O)c2ccc(Cl)cc2)n1	1.2	8.1	-3.1	0.6	7.4	9.2
CC(C)[C@H]1Cn2nncc2Cn2c3ccccc3c(=O)n21	.	-1.9	-0.9	.	.	.
COC1(NC(=O)c2ccccc2)C(C)=CC(=O)C=C1C	-6.5	-9.3	-11.0	-5.0	3.1	1.2
Cc1ccc(NC(=O)COC(=O)c2ccc([N+](=O)[O-])s2)c(C)c1	-4.6	10.4	-5.9	-10.3	35.0*	6.0
Cc1ccc(C(NC(=O)N2CCOCC2)=C(Cl)Cl)cc1F	-0.2	-0.7	7.0	4.7	36.5*	0.6
COc1ccc(C(=O)COC(=O)c2sc(C)nc2C)cc1Cl	5.3	1.2	-3.1	-1.9	.	5.3
C#CCOCCOCCOCCNc1nc(N2CCN(C(=O)CCCCCCCCCCNC(=O)[C@H](CCCN=C(N)N)n3cc(C[C@@H](C)CC)nn3)CC2)nc(N2CCN(C(=O)CCCCCCCCCCNC(=O)[C@@H]([C@H](C)CC)n3cc(CCCCCN)nn3)CC2)n1	.	.	.	-33.6	2.7	80.1*
Cc1ccc(F)cc1C(=O)N1CCCCC1c1cc(C(=O)NCc2ccccc2)no1 (stereo not drawn)	1.5	4.1	-1.9	.	.	.
CNC(=O)COC(=O)/C=C/c1ccco1	-3.7	21.7	6.2	3.2	9.8	3.0
CN(C)C(=O)CN1CCN(C(=O)CCl)CC1	-6.2	19.0	4.5	-5.1	61.0*	-10.0
C=CCNC(=O)C1CC(=O)N(c2ccc(OCC(=O)Nc3ccccc3)cc2)C1 (stereo not drawn)	4.3	-1.6	18.4*	2.2	5.2	-4.0
